Reference: ChEMBL document CHEMBL5653631, “A Potent and Selective ULK1 Inhibitor Suppresses Autophagy and Sensitizes Cancer Cells to Nutrient Stress” (iScience, 2018)
Each block holds one molecule with its values, some of them ahead of it.

Key:
[1] = biological target: Tyrosine-protein kinase FRK (Homo sapiens) (UniProt P42685); assay: Inhibition of human recombinant FRK at 500 nM in presence of ATP by radiometric assay relative to control
[2] = biological target: T1, Activin receptor type-1B (Homo sapiens) (UniProt P36896); assay: Inhibition of human recombinant ALK4 at 15 nM in presence of ATP by radiometric assay relative to control
T1 sequence (whole entry): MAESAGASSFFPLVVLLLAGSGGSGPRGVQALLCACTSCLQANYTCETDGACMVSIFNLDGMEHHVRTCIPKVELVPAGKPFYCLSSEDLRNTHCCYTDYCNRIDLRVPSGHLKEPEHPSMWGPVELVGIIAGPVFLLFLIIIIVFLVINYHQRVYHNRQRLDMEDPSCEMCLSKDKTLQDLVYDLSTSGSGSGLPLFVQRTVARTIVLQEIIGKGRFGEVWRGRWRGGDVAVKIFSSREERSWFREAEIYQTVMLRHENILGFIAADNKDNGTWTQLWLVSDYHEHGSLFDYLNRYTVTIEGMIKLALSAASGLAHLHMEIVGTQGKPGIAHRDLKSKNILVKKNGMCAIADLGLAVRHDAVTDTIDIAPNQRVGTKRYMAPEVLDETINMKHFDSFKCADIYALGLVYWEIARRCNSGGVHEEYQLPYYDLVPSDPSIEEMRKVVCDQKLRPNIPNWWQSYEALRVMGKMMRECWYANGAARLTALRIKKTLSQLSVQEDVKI
Outline: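 Panel of 327 recombinant human kinases, each assayed in vitro by radiometric activity assay in duplicate at a single inhibitor concentration per compound, chosen with reference to its ULK1 inhibition. Activity remaining was expressed as percent of vehicle control, and percent inhibition was calculated as 100 minus percent activity remaining.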

[3] = biological target: Dual specificity protein kinase CLK3 (Homo sapiens) (UniProt P49761); assay: Inhibition of human recombinant CLK3 at 15 nM in presence of ATP by radiometric assay relative to control
Dual specificity protein kinase CLK3 (Homo sapiens), sequence (P49761 whole entry, looked up): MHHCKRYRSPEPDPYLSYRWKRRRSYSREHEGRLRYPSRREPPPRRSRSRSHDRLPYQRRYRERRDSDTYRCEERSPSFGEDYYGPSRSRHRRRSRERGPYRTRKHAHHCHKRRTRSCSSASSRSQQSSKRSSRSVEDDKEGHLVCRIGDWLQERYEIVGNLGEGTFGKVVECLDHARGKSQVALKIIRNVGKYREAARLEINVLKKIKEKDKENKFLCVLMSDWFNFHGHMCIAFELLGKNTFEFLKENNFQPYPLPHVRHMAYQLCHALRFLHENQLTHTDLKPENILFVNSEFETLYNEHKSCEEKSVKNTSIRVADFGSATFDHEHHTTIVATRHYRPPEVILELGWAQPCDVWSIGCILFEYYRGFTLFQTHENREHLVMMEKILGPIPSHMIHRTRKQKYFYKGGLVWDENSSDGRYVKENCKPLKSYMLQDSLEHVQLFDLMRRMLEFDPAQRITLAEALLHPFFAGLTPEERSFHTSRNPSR

[4] = biological target: T2, Serine/threonine-protein kinase PLK4 (Homo sapiens) (UniProt O00444); assay: Inhibition of human recombinant PLK4 at 15 nM related to control ULK1
T2 sequence (whole entry): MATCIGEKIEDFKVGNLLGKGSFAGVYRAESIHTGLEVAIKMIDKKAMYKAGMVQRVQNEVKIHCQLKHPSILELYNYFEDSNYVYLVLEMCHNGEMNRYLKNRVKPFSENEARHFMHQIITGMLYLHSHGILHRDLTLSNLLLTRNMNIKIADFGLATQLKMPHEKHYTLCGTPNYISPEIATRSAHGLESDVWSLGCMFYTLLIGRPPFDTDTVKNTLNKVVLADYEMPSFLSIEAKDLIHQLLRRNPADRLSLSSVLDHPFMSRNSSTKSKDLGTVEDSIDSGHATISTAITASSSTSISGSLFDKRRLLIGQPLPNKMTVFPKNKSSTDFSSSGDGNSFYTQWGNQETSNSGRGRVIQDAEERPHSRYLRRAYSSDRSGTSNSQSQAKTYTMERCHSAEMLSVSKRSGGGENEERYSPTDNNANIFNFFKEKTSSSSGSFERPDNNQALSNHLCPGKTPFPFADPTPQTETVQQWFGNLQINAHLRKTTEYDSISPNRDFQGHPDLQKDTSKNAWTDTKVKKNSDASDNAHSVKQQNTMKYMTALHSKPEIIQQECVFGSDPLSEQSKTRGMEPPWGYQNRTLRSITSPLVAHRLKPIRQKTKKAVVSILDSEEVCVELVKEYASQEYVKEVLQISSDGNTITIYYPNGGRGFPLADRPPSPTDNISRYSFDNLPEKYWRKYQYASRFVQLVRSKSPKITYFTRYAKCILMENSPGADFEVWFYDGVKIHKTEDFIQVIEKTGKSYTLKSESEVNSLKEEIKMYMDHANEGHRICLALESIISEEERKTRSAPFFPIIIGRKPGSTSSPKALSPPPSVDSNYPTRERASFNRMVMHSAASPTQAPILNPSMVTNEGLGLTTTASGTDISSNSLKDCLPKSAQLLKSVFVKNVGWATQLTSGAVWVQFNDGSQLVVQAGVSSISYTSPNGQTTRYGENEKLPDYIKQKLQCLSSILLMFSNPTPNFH

[5] = biological target: Homeodomain-interacting protein kinase 3 (Homo sapiens) (UniProt Q9H422); assay: Inhibition of human recombinant HIPK3 at 40 nM in presence of ATP by radiometric assay relative to control
Homeodomain-interacting protein kinase 3 (Homo sapiens), sequence (Q9H422 whole entry, looked up): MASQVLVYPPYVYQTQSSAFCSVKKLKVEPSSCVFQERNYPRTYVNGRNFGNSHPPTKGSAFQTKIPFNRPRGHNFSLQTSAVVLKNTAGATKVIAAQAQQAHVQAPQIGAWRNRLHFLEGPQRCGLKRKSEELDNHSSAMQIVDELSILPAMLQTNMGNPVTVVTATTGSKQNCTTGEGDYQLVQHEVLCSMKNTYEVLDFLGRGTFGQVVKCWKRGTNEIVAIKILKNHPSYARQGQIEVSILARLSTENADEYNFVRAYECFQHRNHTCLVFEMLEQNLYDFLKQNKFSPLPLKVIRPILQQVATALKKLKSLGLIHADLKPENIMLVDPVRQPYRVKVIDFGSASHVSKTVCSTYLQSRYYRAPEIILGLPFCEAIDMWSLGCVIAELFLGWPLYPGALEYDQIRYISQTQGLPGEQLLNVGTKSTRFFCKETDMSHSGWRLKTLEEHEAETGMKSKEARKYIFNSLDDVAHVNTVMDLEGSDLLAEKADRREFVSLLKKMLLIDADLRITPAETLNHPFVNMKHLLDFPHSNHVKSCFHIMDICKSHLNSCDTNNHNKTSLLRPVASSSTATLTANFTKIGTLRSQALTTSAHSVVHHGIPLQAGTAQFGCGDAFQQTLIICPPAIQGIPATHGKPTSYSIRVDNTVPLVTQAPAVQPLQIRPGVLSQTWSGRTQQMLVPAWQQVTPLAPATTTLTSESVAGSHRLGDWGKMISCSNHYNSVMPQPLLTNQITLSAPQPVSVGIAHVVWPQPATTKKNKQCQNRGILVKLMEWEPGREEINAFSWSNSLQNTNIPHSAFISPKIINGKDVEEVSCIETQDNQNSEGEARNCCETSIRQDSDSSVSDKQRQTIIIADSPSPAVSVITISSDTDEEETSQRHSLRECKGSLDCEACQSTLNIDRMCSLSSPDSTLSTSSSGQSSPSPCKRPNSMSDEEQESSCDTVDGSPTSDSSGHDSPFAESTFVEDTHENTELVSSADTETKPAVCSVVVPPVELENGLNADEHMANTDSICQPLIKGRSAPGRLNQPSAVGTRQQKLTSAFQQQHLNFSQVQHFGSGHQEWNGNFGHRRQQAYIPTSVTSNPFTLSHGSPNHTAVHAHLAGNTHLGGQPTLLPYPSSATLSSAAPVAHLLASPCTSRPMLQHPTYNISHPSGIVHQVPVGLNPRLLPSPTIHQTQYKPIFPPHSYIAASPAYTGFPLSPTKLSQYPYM

[6] = biological target: T3, Ephrin type-B receptor 2 (Homo sapiens) (UniProt P29323); assay: Inhibition of human recombinant EphB2 at 40 nM related to control ULK1
T3 sequence (whole entry): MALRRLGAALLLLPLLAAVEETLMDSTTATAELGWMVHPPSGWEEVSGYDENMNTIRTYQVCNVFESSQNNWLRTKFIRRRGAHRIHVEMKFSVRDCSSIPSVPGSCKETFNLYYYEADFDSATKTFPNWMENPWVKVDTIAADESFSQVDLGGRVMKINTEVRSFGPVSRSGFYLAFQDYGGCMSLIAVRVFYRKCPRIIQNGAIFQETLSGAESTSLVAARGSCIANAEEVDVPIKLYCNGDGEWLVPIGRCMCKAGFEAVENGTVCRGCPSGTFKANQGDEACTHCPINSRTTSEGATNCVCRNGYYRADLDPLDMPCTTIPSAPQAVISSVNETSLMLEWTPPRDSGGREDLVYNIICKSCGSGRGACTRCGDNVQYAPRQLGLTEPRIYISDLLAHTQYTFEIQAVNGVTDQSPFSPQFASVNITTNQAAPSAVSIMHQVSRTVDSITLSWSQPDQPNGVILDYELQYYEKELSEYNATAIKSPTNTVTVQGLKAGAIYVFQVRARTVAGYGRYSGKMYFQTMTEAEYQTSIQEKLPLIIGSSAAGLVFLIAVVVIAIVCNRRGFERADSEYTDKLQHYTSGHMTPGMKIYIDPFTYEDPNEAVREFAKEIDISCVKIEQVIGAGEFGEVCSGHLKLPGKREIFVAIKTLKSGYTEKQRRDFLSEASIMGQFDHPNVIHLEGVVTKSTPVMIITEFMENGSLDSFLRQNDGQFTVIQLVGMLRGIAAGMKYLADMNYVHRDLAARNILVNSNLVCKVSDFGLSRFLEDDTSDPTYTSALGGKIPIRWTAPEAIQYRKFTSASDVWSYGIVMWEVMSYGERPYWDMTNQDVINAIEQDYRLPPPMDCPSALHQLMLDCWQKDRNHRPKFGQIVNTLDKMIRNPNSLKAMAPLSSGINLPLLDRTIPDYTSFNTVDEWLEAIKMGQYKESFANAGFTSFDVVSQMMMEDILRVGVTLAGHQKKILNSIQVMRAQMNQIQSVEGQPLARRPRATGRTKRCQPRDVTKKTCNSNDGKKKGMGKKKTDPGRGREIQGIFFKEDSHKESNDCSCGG

[7] = biological target: Homeodomain-interacting protein kinase 1 (Homo sapiens) (UniProt Q86Z02); assay: Inhibition of human recombinant HIPK1 at 40 nM related to control ULK1
Homeodomain-interacting protein kinase 1 (Homo sapiens), sequence (Q86Z02 whole entry, looked up): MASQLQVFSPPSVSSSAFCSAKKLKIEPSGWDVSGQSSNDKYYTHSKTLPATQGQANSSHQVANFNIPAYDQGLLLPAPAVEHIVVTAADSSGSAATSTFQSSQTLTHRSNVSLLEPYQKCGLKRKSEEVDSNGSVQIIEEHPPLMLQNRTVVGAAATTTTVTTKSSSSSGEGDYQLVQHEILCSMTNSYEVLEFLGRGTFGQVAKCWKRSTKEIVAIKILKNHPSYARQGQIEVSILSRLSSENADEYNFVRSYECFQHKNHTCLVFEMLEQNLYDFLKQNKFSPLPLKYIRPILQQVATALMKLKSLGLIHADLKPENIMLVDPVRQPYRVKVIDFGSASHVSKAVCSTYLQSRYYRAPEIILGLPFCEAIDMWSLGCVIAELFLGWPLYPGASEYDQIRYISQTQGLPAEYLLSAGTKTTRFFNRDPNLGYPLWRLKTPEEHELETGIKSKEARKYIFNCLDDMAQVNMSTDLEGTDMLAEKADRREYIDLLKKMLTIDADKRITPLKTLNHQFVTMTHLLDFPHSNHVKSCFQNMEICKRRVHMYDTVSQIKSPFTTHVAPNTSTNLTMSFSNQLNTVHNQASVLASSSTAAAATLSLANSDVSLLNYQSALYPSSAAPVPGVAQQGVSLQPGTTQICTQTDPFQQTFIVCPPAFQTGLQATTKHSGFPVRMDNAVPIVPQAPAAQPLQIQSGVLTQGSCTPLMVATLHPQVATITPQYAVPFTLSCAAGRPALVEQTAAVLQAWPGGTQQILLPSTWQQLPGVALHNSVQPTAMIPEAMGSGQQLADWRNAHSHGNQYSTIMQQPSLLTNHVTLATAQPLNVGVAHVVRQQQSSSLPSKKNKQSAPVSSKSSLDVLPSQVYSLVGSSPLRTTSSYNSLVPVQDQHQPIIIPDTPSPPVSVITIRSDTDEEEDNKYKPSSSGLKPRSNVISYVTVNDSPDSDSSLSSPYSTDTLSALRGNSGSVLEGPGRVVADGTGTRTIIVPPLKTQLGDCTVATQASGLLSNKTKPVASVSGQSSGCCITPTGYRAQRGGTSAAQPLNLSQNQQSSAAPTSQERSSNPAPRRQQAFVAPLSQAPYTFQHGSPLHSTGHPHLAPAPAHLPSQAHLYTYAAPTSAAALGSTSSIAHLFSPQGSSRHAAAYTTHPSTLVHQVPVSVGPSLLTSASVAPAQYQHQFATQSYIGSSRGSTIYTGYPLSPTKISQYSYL

Tyrosine-protein kinase FRK (Homo sapiens), sequence (P42685 whole entry): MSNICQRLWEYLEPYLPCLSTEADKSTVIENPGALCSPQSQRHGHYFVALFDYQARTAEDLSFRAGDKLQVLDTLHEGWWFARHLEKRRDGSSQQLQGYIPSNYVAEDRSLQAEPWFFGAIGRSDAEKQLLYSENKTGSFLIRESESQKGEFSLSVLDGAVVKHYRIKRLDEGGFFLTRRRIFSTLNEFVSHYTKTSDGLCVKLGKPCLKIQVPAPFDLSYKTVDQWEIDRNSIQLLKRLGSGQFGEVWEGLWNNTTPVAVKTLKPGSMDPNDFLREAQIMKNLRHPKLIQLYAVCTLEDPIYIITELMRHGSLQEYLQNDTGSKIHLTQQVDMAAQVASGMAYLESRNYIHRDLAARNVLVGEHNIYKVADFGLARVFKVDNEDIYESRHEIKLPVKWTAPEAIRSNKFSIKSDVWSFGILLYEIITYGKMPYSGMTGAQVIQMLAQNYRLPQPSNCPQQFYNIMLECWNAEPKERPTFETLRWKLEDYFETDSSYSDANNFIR

inhibition [1]: 9%
Compound: CNC(=O)c1ccccc1Oc1nc(Nc2cc(OC)c(OC)c(OC)c2)ncc1Br

inhibition [2]: 20%
inhibition [3]: 1%
fold change (FC) [4]: 0.35
Compound: CC(C)[C@H](NC(=O)c1cc(-c2cnn3cc(-c4ccc(OCCN5CCCCC5)cc4)cnc23)cs1)C(F)(F)F

inhibition [5]: 5%
fold change (FC) [6]: 0.05
fold change (FC) [7]: 0
Compound: O=C(N[C@@H](C1CC1)C(F)(F)F)c1cc(-c2cnn3cc(-c4ccc(F)cc4)cnc23)cs1
